Results published in ChEMBL document CHEMBL1121665, “Synthesis and antiallergy activity of 4-oxo-4H-pyrido[1,2-a]thieno[2,3-d]pyrimidines” (1981).
Activity calls are given as the source filed them. The calls are words filed in the database; no cut-off is given here.

What was measured:
[1] = tested on: Rattus norvegicus; test: Antiallergic activity in the rat passive cutaneous anaphylaxis at dose 5 mg/kg after ip; type: functional; conditions: route intraperitoneal
Method in brief: (§1)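 Rats were immunized with ovalbumin 1 mg im plus about 10^10 Bordetella pertussis organisms (as pertussis vaccine) ip. Drug was suspended in 1% gum tragacanth/saline and given orally or ip 10–15 min before iv challenge with ovalbumin 1 mg plus 0.25% Evans blue. Wheal diameter was read 30 min later; n=5 per group; Student's t test.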

[2] = tested on: Rattus norvegicus; test: Compound was tested for antiallergic activity in the rat passive cutaneous anaphylaxis at dose 5 mg/kg after po; No significant activity; type: functional, organism-based; design: dose 5 mg/kg; method in brief: as §1
[3] = tested on: Rattus norvegicus; test: Compound was tested for antiallergic activity in the rat passive cutaneous anaphylaxis at dose 5 mg/kg after po; type: functional; method in brief: as §1
[4] = tested on: Rattus norvegicus; test: Compound was tested for antiallergic activity in the rat passive cutaneous anaphylaxis at dose 1 mg/kg after po; type: functional; method in brief: as §1
[5] = tested on: Rattus norvegicus; test: Compound was tested for antiallergic activity in the rat passive cutaneous anaphylaxis at dose 1-2 mg/kg after iv administration; Inactive; type: functional, organism-based
[6] = tested on: Rattus norvegicus; test: Compound was tested for antiallergic activity in the rat passive cutaneous anaphylaxis at dose 0.5 mg/kg after po; type: functional; method in brief: as §1
[7] = tested on: Rattus norvegicus; test: Compound was tested for antiallergic activity in the rat passive cutaneous anaphylaxis at dose 0.1 mg/kg after intravenous administration; type: functional
Method in brief: (§2)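 Ovalbumin/pertussis-immunized rat antiserum was titrated intradermally on the back 48 h before challenge. Compound was given iv, dissolved directly in the challenge solution (ovalbumin 1 mg in 1 mL saline, 0.25% Evans blue), with slight molar excess NaHCO3 if needed. Wheal diameter was measured 30 min later. Percent inhibition was taken at the highest antiserum level versus control, corrected for the extrapolated base value; groups of five.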

[8] = tested on: Rattus norvegicus; test: Compound was tested for antiallergic activity in the rat passive cutaneous anaphylaxis at dose 5 mg/kg after ip; No significant activity; type: functional, organism-based; design: dose 5 mg/kg; method in brief: as §1
[9] = tested on: Rattus norvegicus; test: Compound was tested for antiallergic activity in the rat passive cutaneous anaphylaxis, after peroral administration; type: functional; conditions: po, read-out: ID50 (the source's name); method in brief: as §1
[10] = tested on: Rattus norvegicus; test: Compound was tested for antiallergic activity in the rat passive cutaneous anaphylaxis, after intravenous administration; type: functional; conditions: read-out: ID50 (the source's name); method in brief: as §2

CCc1cc2c(=O)n3cc(C#N)ccc3nc2s1
inhibition in vivo at 5 mg/kg [1]: 13%
inhibition [2]: No significant activity

Cc1cc2c(=O)n3cc(C(=O)O)ccc3nc2s1
inhibition in vivo at 5 mg/kg [1]: 100%
inhibition in vivo at 5 mg/kg [3]: 62%

Cc1cc2c(=O)n3cc(C(=O)Nc4nn[nH]n4)ccc3nc2s1
inhibition in vivo at 5 mg/kg [1]: 25%
inhibition [2]: No significant activity

CCCCc1cc2c(=O)n3cc(C(=O)O)ccc3nc2s1
inhibition in vivo at 5 mg/kg [1]: 52%

Cc1sc2nc3ccc(C#N)cn3c(=O)c2c1C
inhibition in vivo at 5 mg/kg [1]: 14%

Cc1sc2nc3ccc(C(=O)Nc4nn[nH]n4)cn3c(=O)c2c1C
inhibition in vivo at 5 mg/kg [1]: 94%
inhibition [2]: No significant activity

CCCCc1cc2c(=O)n3cc(C(=O)Nc4nn[nH]n4)ccc3nc2s1
inhibition in vivo at 5 mg/kg [1]: 18%

COC(=O)c1ccc2nc3scc(C)c3c(=O)n2c1
inhibition in vivo at 5 mg/kg [1]: 23%

CCCc1cc2c(=O)n3cc(C(=O)O)ccc3nc2s1
inhibition in vivo at 5 mg/kg [1]: 68%
inhibition in vivo at 1 mg/kg [4]: 18%

CCOC(=O)c1ccc2nc3sc(C(C)C)cc3c(=O)n2c1
inhibition in vivo at 5 mg/kg [1]: 63%

O=C(O)c1ccc2nc3sc(-c4ccccc4)cc3c(=O)n2c1
inhibition in vivo at 5 mg/kg [1]: 17%
inhibition in vivo at 5 mg/kg [3]: 17%

CC(C)c1cc2c(=O)n3cc(C(N)=O)ccc3nc2s1
inhibition in vivo at 5 mg/kg [1]: 100%

Cc1cc2c(=O)n3cc(-c4nnn[nH]4)ccc3nc2s1
inhibition in vivo at 5 mg/kg [1]: 100%
inhibition [2]: No significant activity

CCCc1cc2c(=O)n3cc(-c4nnn[nH]4)ccc3nc2s1
inhibition in vivo at 5 mg/kg [1]: 100%
inhibition in vivo at 5 mg/kg [3]: 67%

O=C(O)c1cc(=O)c2c(OCC(O)COc3cccc4oc(C(=O)O)cc(=O)c34)cccc2o1
ID50 [5]: inactive

CCc1cc2c(=O)n3cc(C(=O)O)ccc3nc2s1
inhibition in vivo at 0.5 mg/kg [6]: 69%
inhibition in vivo at 5 mg/kg [1]: 100%
inhibition in vivo at 0.1 mg/kg [7]: 33%

CCc1cc2c(=O)n3cc(-c4nnn[nH]4)ccc3nc2s1
inhibition in vivo at 0.5 mg/kg [6]: 38%
inhibition in vivo at 5 mg/kg [1]: 97%
inhibition in vivo at 0.1 mg/kg [7]: 56%

CC(C)c1cc2c(=O)n3cc(C(=O)O)ccc3nc2s1
inhibition in vivo at 5 mg/kg [1]: 100%

CCc1cc2c(=O)n3cc(C(N)=O)ccc3nc2s1
inhibition in vivo at 5 mg/kg [1]: 46%
inhibition [2]: No significant activity

Cc1cc2c(=O)n3cc(C#N)ccc3nc2s1
inhibition in vivo at 5 mg/kg [1]: 88%
inhibition in vivo at 5 mg/kg [3]: 100%

O=C(Nc1nn[nH]n1)c1ccc2nc3sc(-c4ccccc4)cc3c(=O)n2c1
inhibition in vivo at 5 mg/kg [1]: 17%
inhibition [2]: No significant activity

Cc1cc2c(=O)n3cc(C(N)=O)ccc3nc2s1
inhibition in vivo at 5 mg/kg [1]: 100%
inhibition in vivo at 5 mg/kg [3]: 38%

CCc1cc2c(=O)n3cc(C(=O)Nc4nn[nH]n4)ccc3nc2s1
inhibition in vivo at 5 mg/kg [1]: 62%
inhibition [2]: No significant activity

CCCCc1cc2c(=O)n3cc(C(N)=O)ccc3nc2s1
inhibition in vivo at 5 mg/kg [1]: 25%
inhibition [2]: No significant activity

O=c1c2cc(-c3ccccc3)sc2nc2ccc(-c3nnn[nH]3)cn12
inhibition in vivo at 5 mg/kg [1]: 84%
inhibition [2]: No significant activity

CCc1cc2c(=O)n3cc(C(=O)OC)ccc3nc2s1
inhibition in vivo at 5 mg/kg [1]: 100%
inhibition in vivo at 5 mg/kg [3]: 75%

CCOC(=O)c1sc2nc3ccc(C(=O)OC)cn3c(=O)c2c1C
inhibition [8]: No significant activity

Cc1sc2nc3ccc(C(=O)O)cn3c(=O)c2c1C
inhibition in vivo at 5 mg/kg [1]: 28%
inhibition [2]: No significant activity

O=C1c2ccccc2S(=O)(=O)c2cc(-c3nn[nH]n3)ccc21 [DOXANTRAZOLE]
ED50 [9]: 5 mg/kg
ED50 [10]: 1.5 mg/kg

CC(C)c1cc2c(=O)n3cc(-c4nnn[nH]4)ccc3nc2s1
inhibition in vivo at 5 mg/kg [1]: 28%

CCCCc1cc2c(=O)n3cc(-c4nnn[nH]4)ccc3nc2s1
inhibition in vivo at 5 mg/kg [1]: 26%

CC(C)c1cc2c(=O)n3cc(C(=O)Nc4nn[nH]n4)ccc3nc2s1
inhibition in vivo at 5 mg/kg [1]: 30%

Cc1sc2nc3ccc(-c4nnn[nH]4)cn3c(=O)c2c1C
inhibition in vivo at 5 mg/kg [1]: 30%
inhibition in vivo at 5 mg/kg [3]: 21%
